OX1R antag-1 = OX1R (HCRTR1) antagonists, primary screen, fluorescence, CHO/OX1R cells, Fluo-8 calcium, orexin A | 0.43% of 330,000 active | Fluo-8 calcium fluorescence | AID 434989, 2010 | inhibition, % at 5 µM | Orexin/Hypocretin receptor type 1 (Homo sapiens), O43613;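 active = inhibition above its plate's threshold, mean inhibition of all tested compounds on the plate plus 3 SD, cut at about 37% in these data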
OXTR potentiator = human OXTR potentiators, primary screen, fluorescence, CHO-OTR cells, Fluo-8 calcium | 0.061% of 320,000 active | Oxytocin receptor (Homo sapiens), P30559 | activation, % at 3 µM | AID 2445, 2010 | Fluo-8 calcium fluorescence, potentiator mode; 0% = oxytocin EC15, 100% = EC100;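 active = activation above that plate's cutoff, the mean activation of tested compounds plus 3 SD, cut at about 6.6% in these data, passing the limit was not always enough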
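Material: human OTR in CHO cells. Compound: 3.0 µM, one dose. Timing: compound 6 min at room temperature before oxytocin, 100 s read. Evaluation: % activation of max/min ratio relative to oxytocin controls. Replication: single well per compound, singlicate. Signal: Fluo-8 calcium dye fluorescence.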
OX1R antag-2 = antagonists of human orexin 1 receptor (OX1R) | Orexin/Hypocretin receptor type 1 (Homo sapiens), O43613 | OX1R-expressing cells, FRET antagonist read-out | inhibition, % at 6.6 µM | 1.8% of 330,000 active | AID 485270, 2010; in the data active = inhibition mostly above about 38%, no sharp cut-off; inactive = mostly below about 40%
OXTR ag = human OXTR agonists, primary screen, fluorescence, CHO-OTR cells, Fluo-8 calcium; Fluo-8 calcium fluorescence; normalized: DMSO 0%, oxytocin 100%; activation, % at 3 µM; 0.32% of 320,000 active;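 active = activation above the mean of all tested compounds plus 3 SD, cutoff set per screening run, cut at about 20% in these data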;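 also: peak over basal fluorescence ratio from a 100 s FLIPR kinetic read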
V1aR counter = agonists of human V1a receptor, primary screen, counter-screen for OXTR agonist project, fluorescence, CHO-V1R cells; 0.25% of 320,000 active; activation, % at 3 µM; Vasopressin V1a receptor (Homo sapiens), P37288; Fluo-8 calcium fluorescence, agonist mode; 0% DMSO, 100% 3 nM vasopressin; AID 2797, 2010;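 active = activation above the mean activation of all tested compounds plus 3 SD, per screening run, cut at about 20% in these data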;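 also: signal is peak over basal fluorescence ratio across a 100 second FLIPR read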
Target sequence (P37288 whole entry, looked up): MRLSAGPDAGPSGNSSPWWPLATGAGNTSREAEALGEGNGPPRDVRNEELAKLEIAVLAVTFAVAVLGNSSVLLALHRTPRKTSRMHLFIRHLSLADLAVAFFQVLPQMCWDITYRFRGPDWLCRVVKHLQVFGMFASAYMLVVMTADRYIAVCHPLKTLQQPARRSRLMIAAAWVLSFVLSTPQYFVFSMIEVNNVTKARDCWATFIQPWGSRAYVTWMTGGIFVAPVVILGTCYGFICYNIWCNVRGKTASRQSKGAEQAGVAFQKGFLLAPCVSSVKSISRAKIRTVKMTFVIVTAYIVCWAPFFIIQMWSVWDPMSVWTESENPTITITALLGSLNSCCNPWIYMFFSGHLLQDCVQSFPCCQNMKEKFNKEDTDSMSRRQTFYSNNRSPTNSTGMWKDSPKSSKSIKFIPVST
CHO parental Ca = ATP-evoked calcium signal inhibitors, parental CHO, primary screen, counter-screen for OX1R antagonist project, cell-based, fluorescence, Fluo-8 calcium dye; parental CHO-K1, ATP-induced calcium, Fluo-8 fluorescence; inhibition, % at 5.6 µM; 0.63% of 330,000 active; AID 463079, 2010;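 active = inhibition above that plate's mean sample inhibition plus 3 SD, cut at about 26% in these data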
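Assay system – parental CHO cells · Reagent – ATP stimulus · Detection – intracellular calcium via Fluo-8 no-wash fluorescent dye · Evaluation – percent inhibition of ATP-evoked calcium rise, normalized to controls · Controls – ATP wells versus no-ATP DMSO wells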
OX1R Ca confirm = OX1R (HCRTR1) antagonists, confirmation, fluorescence, CHO/OX1R cells, Fluo-8 calcium, orexin A | shares compounds with OX1R antag-1 | orexin A calcium Fluo-8 fluorescence | inhibition, % at 5 µM | 38% of 1,100 active | AID 492963, 2010; in the data active = inhibition above about 29%
CHO Ca counter = ATP-evoked calcium inhibition in parental CHO, counter-screen for OX1R antagonist project, cell-based, fluorescence, CHO-K1, triplicate; AID 492965, 2010; inhibition, % at 5.6 µM; 9.3% of 1,100 active; shares compounds with OX1R antag-1; ATP-induced calcium, Fluo-8 fluorescence;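 active = inhibition above a per-plate limit, the mean inhibition of that plate's test compounds plus 3 SD, cut at about 25% in these data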
OX1R HTRF conf = OX1R (HCRTR1) antagonists, confirmation, cell-based, HTRF; shares compounds with OX1R antag-2; OX1R-expressing cells, HTRF antagonist assay; inhibition, % at 6.6 µM; 49% of 1,800 active; AID 492964, 2010; in the data active = inhibition above about 55%;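 also: CHO cells expressing OX1R stimulated with orexin A at about EC80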
CHO-K1 HTRF cnt = signal inhibition in parental CHO-K1 cells, counter-screen for OX1R antagonist project, cell-based, HTRF | AID 493232, 2011 | shares compounds with OX1R antag-2 | HTRF counterscreen | 48% of 1,800 active | inhibition, % at 6.6 µM; in the data active = inhibition above about 17%
Large screens that a line does not name were inactive (follow-up assays come after a bar, where shown). The list is not random: actives were taken first. Their share in the collection is about 2.6%.

COc1cc(OC)cc(C(=O)NNC(=O)C2CCCC2)c1	none
O=[N+]([O-])c1cnc(Sc2ccncn2)s1	OX1R antag-2 72
Cc1ccc(N(CC(=O)NCCc2ccccc2)S(=O)(=O)c2c(C)noc2C)cc1	OX1R antag-1 70, OX1R antag-2 85 | OX1R Ca confirm 44 | CHO Ca counter inactive | OX1R HTRF conf 82 | CHO-K1 HTRF cnt inactive
C=CCn1c(SCc2ccccc2C#N)nnc1-c1cc(Br)ccc1O	OX1R antag-1 53, OX1R antag-2 53 | OX1R Ca confirm inactive | CHO Ca counter inactive | OX1R HTRF conf inactive | CHO-K1 HTRF cnt inactive
Cc1cc(-c2nnc3n2N=C(c2ccc(-c4ccccc4)cc2)CS3)n[nH]1	OX1R antag-1 57 | OX1R Ca confirm inactive | CHO Ca counter inactive
CCCC(C)C(=O)NCc1ccc2c(c1)OCO2 (stereo not given)	none
CN(C)S(=O)(=O)N1CCCC(C(=O)c2ccc(-c3ccccc3)c(F)c2)C1 (stereo not given)	none | OX1R Ca confirm inactive | CHO Ca counter inactive
O=C(CCCN1C(=O)/C(=C/c2cccs2)SC1=S)Nc1cccc(O)c1	OX1R antag-1 45, OX1R antag-2 67 | OX1R Ca confirm 33 | CHO Ca counter inactive | OX1R HTRF conf 59 | CHO-K1 HTRF cnt inactive
O=C(COC(=O)/C=C/c1cc(Br)ccc1F)Nc1ccc2[nH]c(=O)[nH]c2c1	none
CCCCC(=O)NC(=S)Nc1c(C)cc(Br)cc1C	none
COc1ccccc1OCCCCCc1c(C)n[nH]c1C	none | OX1R Ca confirm inactive | CHO Ca counter inactive
CCCSc1ccc([C@H]2N[C@@](C)(C(=O)OC)[C@H]3C(=O)N(CC)C(=O)[C@@H]23)cc1	none
COc1ccc(C)cc1S(=O)(=O)NNc1nc(C)cc(C)n1	none
CS(=O)(=O)c1ccc(Cl)c(NC(=O)CSc2nnc(C3CC3)n2C2CC2)c1	none
CC1=Nc2ccccc2/C1=C\c1nc(-c2ccc(C(F)(F)F)cc2)oc1O	OX1R antag-1 40 | OX1R Ca confirm 51 | CHO Ca counter 54
COc1ccc(-c2csc(NC(=O)c3cc(C)oc3C)n2)cc1OC	OX1R antag-2 64.2 | OX1R Ca confirm inactive | CHO Ca counter inactive | OX1R HTRF conf 69.3 | CHO-K1 HTRF cnt inactive
Cc1noc(C)c1COc1ccc(C(=O)OCC(=O)N2c3ccccc3NC(=O)C2(C)C)cc1	none | OX1R Ca confirm 47 | CHO Ca counter inactive
O=C1C=C(c2ccc(F)nc2)C[C@@H](c2ccc3c(c2)OCO3)C1	none
NS(=O)(=O)c1cccc(NC(=O)Nc2ccc(Cl)cc2)c1	none | OX1R Ca confirm inactive | CHO Ca counter inactive
COc1cc(/C=N/NC(=O)CCn2c3ccccc3c3ccccc32)ccc1O	OX1R antag-1 75, OX1R antag-2 54 | OX1R Ca confirm 37 | CHO Ca counter inactive | OX1R HTRF conf 83 | CHO-K1 HTRF cnt inactive
COc1cccc(-c2nc(CS(=O)(=O)CC(=O)Nc3cc(OC)ccc3OC)c(C)o2)c1	OX1R antag-2 78.4 | OX1R Ca confirm inactive | CHO Ca counter inactive | OX1R HTRF conf 84.9 | CHO-K1 HTRF cnt inactive
CCN(CC)P(=O)(Nc1cccc(C(F)(F)F)c1)c1ccc(N(C)C)cc1NC(=O)c1ccco1 (stereo not given)	OX1R antag-1 87.2, OX1R antag-2 82.0 | OX1R Ca confirm 64.5 | CHO Ca counter inactive | OX1R HTRF conf 86.1 | CHO-K1 HTRF cnt inactive
O/N=C/c1cn(-c2ccccc2)nn1	none
CCOC(=O)c1csc(Nc2nc3ccc(F)cc3s2)n1	none | OX1R Ca confirm inactive | CHO Ca counter 26
CSc1ccc(CN2CCN(C(C)C)C(CCO)C2)cc1 (stereo not given)	none
CCOc1ccccc1C(=O)Nc1ccc2nc3n(c(=O)c2c1)CCCCC3	OX1R antag-1 94, OX1R antag-2 91 | OX1R Ca confirm 79 | CHO Ca counter inactive | OX1R HTRF conf 93 | CHO-K1 HTRF cnt inactive
Cc1ccc(C(C#N)c2ccc(C(=O)c3ccc(F)cc3)cc2)cc1 (stereo not given)	none | OX1R Ca confirm inactive | CHO Ca counter inactive
Cc1ccc(C)c(OCCC(=O)NNC(=O)c2ccncc2)c1	none
CC(=O)c1cccc(CN2CCC(C(=O)Nc3ccc(-c4cccc(C)c4)cc3)CC2)c1	none
COc1ccc(S(=O)(=O)N2CCOC23CCN(S(=O)(=O)c2c(C)cc(C)cc2C)CC3)cc1	none
CCCCCCCCNc1ncnc2ccccc12	OX1R antag-1 89.9 | OX1R Ca confirm inactive | CHO Ca counter 84.7
Cc1ccc(C)c(CNc2ccc(S(=O)(=O)N3CCCCC3)cc2)c1	OX1R antag-1 44 | OX1R Ca confirm inactive | CHO Ca counter 53
COc1ccccc1Nc1nc(N)nc(-c2cc3ccccc3o2)n1	OX1R antag-2 77 | OX1R Ca confirm 31 | CHO Ca counter inactive | OX1R HTRF conf 65 | CHO-K1 HTRF cnt inactive

Bioassay records (PubChem BioAssay)
